Screening results deposited in PubChem by The Scripps Research Institute Molecular Screening Center.
Sampled rows, rich in hits. Any-hit rate of the full collection: about 3.9%.
OX1R antag-1 – blocks the human orexin 1 receptor; 330,000 tested, 0.43% active; CHO/OX1R cells, Fluo-8 calcium fluorescence, orexin A; inhibition, % at 5 µM; O43613;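 active = inhibition above its plate's threshold, mean inhibition of all tested compounds on the plate plus 3 SD, cut at about 37% in these data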;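 note: 0% = orexin A challenge wells and 100% = SB-334867-A antagonist wells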
OX1R antag-2 – blocks the human orexin 1 receptor; O43613; 330,000 tested, 1.8% active; inhibition, % at 6.6 µM; OX1R-expressing cells, FRET antagonist read-out; in the data active = inhibition mostly above about 38%, no sharp cut-off; inactive = mostly below about 40%;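 note: 0% = agonist challenge alone and 100% = reference antagonist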
TAAR1 ag – agonists of human TAAR1. Q96RJ0. CHO RD-HGA16 TAAR1, Fluo-8 calcium fluorescence; vehicle wells 0%, saturating PEA agonist 100%. activation, % at 3 µM. 360,000 tested, 0.99% active;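 active = activation above the mean activation of all test compounds in the run plus 3 SD, cut at about 38% in these data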
Target sequence (Q96RJ0 whole entry, looked up): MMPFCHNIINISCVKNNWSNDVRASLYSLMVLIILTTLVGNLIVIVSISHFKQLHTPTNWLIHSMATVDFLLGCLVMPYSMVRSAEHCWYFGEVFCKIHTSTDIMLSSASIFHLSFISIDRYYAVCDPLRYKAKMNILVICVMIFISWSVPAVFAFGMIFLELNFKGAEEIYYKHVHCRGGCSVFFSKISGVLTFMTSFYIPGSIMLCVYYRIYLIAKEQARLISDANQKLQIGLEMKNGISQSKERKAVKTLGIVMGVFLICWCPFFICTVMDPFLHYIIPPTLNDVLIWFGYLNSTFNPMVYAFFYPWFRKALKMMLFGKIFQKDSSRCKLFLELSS
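Repeats: no replicates (n 1) | Material: CHO-derived RD-HGA16 cells with stable Gα16 and human TAAR1 | Technique: Kinetic Fluo-8 calcium fluorescence | Schedule: 17-24 h seeding, 75 min 37 °C dye, 30 min RT | Evaluation: % activation from peak over basal fluorescence ratio, DMSO-to-PEA scaled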
CHO parental Ca – signal in parental CHO cells, OX1R antagonist counter-screen; parental CHO-K1, ATP-induced calcium, Fluo-8 fluorescence; inhibition, % at 5.6 µM; 330,000 tested, 0.63% active; AID 463079;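 active = inhibition above that plate's mean sample inhibition plus 3 SD, cut at about 26% in these data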;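 note: 0% = ATP-challenged DMSO wells and 100% = DMSO wells without ATP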
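Test system: untransfected parental CHO cell line; also added: ATP stimulus; dosing: 5.6 µM, single dose; signal: calcium-sensitive Fluo-8 fluorescence; measure: percent inhibition of ATP-evoked calcium rise, normalized to controls; benchmarks: low control ATP plus DMSO, high control DMSO only; replication: one well per compound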
TAAR1 antagonist – human TAAR1 antagonism; Q96RJ0; CHO RD-HGA16 TAAR1, Fluo-8 calcium fluorescence, antagonist; inhibition, % at 3 µM; 360,000 tested, 1.5% active;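 active = inhibition above a per-plate cutoff, the mean inhibition of test compounds on that plate plus 3 SD, cut at about 49% in these data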;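 note: 0% = DMSO plus EC80 beta-PEA response and 100% = DMSO alone without agonist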
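System: RD-HGA16 CHO cells with stable hTAAR1 and Gα16 | Probe or stimulus: EC80 β-phenethylamine stimulus | Dosing: 3 µM, single point | Times: Dye loading 75 min at 37 °C, then 30 min room temperature | Measured by: Fluo-8 calcium-sensitive fluorescence | Read-out basis: % inhibition of agonist calcium response | Replicates: n of 1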
OX1R HTRF conf – confirmation of human orexin 1 receptor antagonists, HTRF format; shares compounds with OX1R antag-2; OX1R-expressing cells, HTRF antagonist assay; inhibition, % at 6.6 µM; 1,800 tested, 49% active; AID 492964; in the data active = inhibition above about 55%;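 note: CHO cells expressing OX1R stimulated with orexin A at about EC80; 0% = agonist challenge alone and 100% = reference antagonist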
CHO-K1 HTRF cnt – counter-screen: parental CHO-K1 HTRF response; shares compounds with OX1R antag-2; parental CHO-K1 cells, HTRF counterscreen; inhibition, % at 6.6 µM; 1,800 tested, 48% active; AID 493232; in the data active = inhibition above about 17%;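 note: 0% = agonist challenge with vehicle and 100% = vehicle alone without agonist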
* marks the source's active call; other numbers are inactive results; x = no result shown.

SMILES	OX1R antag-1	OX1R antag-2	TAAR1 ag	CHO parental Ca	TAAR1 antagonist	OX1R HTRF conf	CHO-K1 HTRF cnt
O=C(NCCN1CCOCC1)c1ccc([N+](=O)[O-])cc1[N+](=O)[O-]	-13	179*	7	-10	11	73*	81*
COc1ccc(-c2ccccc2C2Cc3nnccc3CN2)cc1 (stereo not given)	x	x	4	x	0	x	x
Cc1c(C(=O)NCc2ccc3c(c2)OCO3)cccc1[N+](=O)[O-]	-21	37	0	1	-8	x	x
CC(C)(C)C(=O)N1CCN(c2ccc(NC(=O)c3ccc([N+](=O)[O-])o3)cc2)CC1	-12	78*	10	-1	8	30	-12
COCCn1c(SCC(=O)Nc2nc3ccccc3s2)nnc1-c1ccoc1C	-9	81*	11	-20	-11	37	3
CCCOc1ccc(CC(=O)N/N=C\c2ccc(F)cc2)cc1	-26	-4	19	-5	17	x	x
Cc1cc(=O)[nH]c(N2CCc3ccccc3C2)n1	-15	3	15	-11	7	x	x
CC(=O)NCCNc1nc2cc(-c3cscc3C)sc2c(=O)n1C	x	x	1	x	-12	x	x
O=C1c2cccc3cccc(c23)C(=O)N1c1ccncc1	-12	111*	0	-15	-4	54	67*
CN1c2ccccc2C(O)=C(C(=S)Nc2ccc(F)c(Cl)c2)S1(=O)=O	-7	82*	7	-15	7	51	14
Cc1cccc2[nH]c(CCNC(=O)C3CCC(=O)N(CCc4cccc(F)c4)C3)nc12 (stereo not given)	-4	8	6	-12	-20	x	x
COc1cccc(-c2cnc3c(NC(C)=O)cc(-c4ccc(OC)c(OC)c4)cn23)c1	x	x	3	x	-20	x	x
O=C(Nc1ccc2nn(-c3ccccc3)nc2c1)c1ccco1	21	95*	15	7	18	71*	7
N#C/C(=N\Nc1ccc(F)cc1)C(=N)N1CCCCCC1	12	16	5	-18	-12	x	x
Cc1cccnc1-n1c(CCN2C(=O)c3ccccc3C2=O)nc2ccccc2c1=O	25	92*	6	-19	3	85*	2
CCCCOc1ccc(-c2nnc(-c3cc[n+](C)cc3)o2)cc1	-4	102*	3	-6	-12	88*	74*
COc1ccc(-n2nc([N+](=O)[O-])c(=NCCCN3CCCC3=O)n2O)cc1	0	154*	1	-5	-2	51	88*
CCCCN(CC)CCNC(=O)C1CCCN(S(=O)(=O)c2cccc3nsnc23)C1 (stereo not given)	-22	37	-1	-19	-3	x	x
COc1ccc(N2C(=O)c3ccccc3NC(=O)C2C(=O)NCC(C)C)cc1 (stereo not given)	x	x	4	x	-10	x	x
COc1ccccc1C(=O)NC1CCSc2ccccc21 (stereo not given)	-13	80*	4	-19	-35	66*	-8
CC(C)(C)c1ccc(CC(=O)N2CCC2(C)C(=O)NS(=O)(=O)c2ccccc2Cl)cc1 (stereo not given)	x	x	0	x	6	x	x
Cc1ccccc1S(=O)(=O)Cc1ccc(C(=O)N2CCN(c3cccc(C)c3C)CC2)o1	3	17	26	-4	73*	x	x
COc1cccc(C(=O)Nc2cccc(-c3nnc(-c4ccco4)o3)c2)c1	-25	104*	17	-22	43	35	5
CCCN1CCN(C(=O)c2ccc(F)c(S(=O)(=O)N3CCOCC3)c2)CC1	-11	7	9	-1	-17	x	x
O=C(Nc1cc2nn(-c3ccccc3)nc2cc1Cl)c1ccco1	-15	21	0	-3	1	x	x
SMILES	OX1R antag-1	OX1R antag-2	TAAR1 ag	CHO parental Ca	TAAR1 antagonist	OX1R HTRF conf	CHO-K1 HTRF cnt
CC1(C)C[C@H]2C3=CCC4[C@@]5(C)CC[C@H](O)[C@](C)(CO)C5CC[C@@]4(C)[C@]3(C)C[C@H]3O[C@@H]1[C@H](O)[C@]32CO (stereo not given in full)	7	4	13	-3	7	x	x
Cc1ccccc1-c1cnc(C(O)c2cc(Cl)cc(Cl)c2)[nH]1 (stereo not given)	x	x	6	x	22	x	x
CCOC(=O)c1sc(N)c(C#N)c1CSc1nc2ccc(C)cc2[nH]1	-34	18	10	-42	3	x	x
CCc1ccc(-c2nc(CSCC(=O)NC3CC3)c(C)o2)cc1	-29	4	3	-14	-12	x	x
Cc1ccc(S(=O)(=O)N2[C@@H](c3cccc(Cl)c3)C(C(=O)O)=CC[C@H]2c2ccc3c(c2)OCO3)cc1	26	83*	5	-10	5	87*	-1
CCN(CC)c1ccc2nc3ccccc3[n+](CC)c2c1	1	149*	x	-8	x	110*	157*
CCN(CC)c1ccc(N=Nc2nn(C)c(C)c2[N+](=O)[O-])cc1	-27	88*	-3	-15	-22	43	29*
O=c1[nH]c2cc3c(cc2cc1CN(Cc1cccs1)Cc1nnnn1Cc1ccco1)OCCO3	0	103*	12	-3	-9	11	4
COc1ccc(C(=O)Nc2ccnn2C2CCN(Cc3ccccn3)CC2)cc1	5	-2	0	-11	-3	x	x
COc1ccccc1NC(=O)CS(=O)(=O)c1cccc2nsnc12	-24	100*	15	-2	-4	36	37*
Cc1ccc2nc(Nc3ccccc3)c(/C=N/O)c(=O)n2c1	0	98*	6	-22	11	62*	10
CNC(=O)C1CCCN1S(=O)(=O)c1ccc(OC)cc1 (stereo not given)	-12	8	-1	0	11	x	x
O=C(Nc1cccc(F)c1)Nc1cccc(Cl)c1	24	31	9	34	-14	x	x
O=C(CSc1ccc(-c2ccccc2)nn1)c1ccccc1	-5	82*	2	-21	7	41	10
CN(C)C(=O)CNc1ccn2nc(-c3cccc(Cl)c3)cc2n1	x	x	0	x	9	x	x
Oc1ccc(C[C@H]2CNCCN2CCC23CC4CC(CC(C4)C2)C3)cc1	9	21	36	8	-13	x	x
Cc1ccc(OCC(=O)NNC(=O)c2cc3ccccc3o2)cc1	11	13	32	-8	-1	x	x
COc1ccc(-c2cnc3nc[nH]c(=O)c3n2)cc1	2	197*	5	8	-2	56*	90*
COc1cccc(Nc2nc(CN)cs2)n1	x	x	28	x	-12	x	x
O=C(/C=C/c1ccc([N+](=O)[O-])cc1)NNC(=O)C1CC1	1	137*	3	-1	-7	49	66*
Nc1nc2ccccc2n1/N=C/c1ccc([N+](=O)[O-])s1	-4	78*	31	-4	-11	27	27*
